According to ChEMBL document CHEMBL4184325, “Discovery of 4,7-Diamino-5-(4-phenoxyphenyl)-6-methylene-pyrimido[5,4- b]pyrrolizines as Novel Bruton's Tyrosine Kinase Inhibitors” (J Med Chem, 2018):
pIC50: −log10 of the molar value. Activity calls are given as the source filed them. No cut-off for these calls is given here.

Key:
[1] = target: Macrophage colony-stimulating factor 1 receptor (Homo sapiens, UniProt P07333); assay: Inhibition of recombinant human CSF1R using Poly(Glu, Tyr) 4:1 as substrate after 1 hr by ELISA
Macrophage colony-stimulating factor 1 receptor, sequence (P07333 whole entry): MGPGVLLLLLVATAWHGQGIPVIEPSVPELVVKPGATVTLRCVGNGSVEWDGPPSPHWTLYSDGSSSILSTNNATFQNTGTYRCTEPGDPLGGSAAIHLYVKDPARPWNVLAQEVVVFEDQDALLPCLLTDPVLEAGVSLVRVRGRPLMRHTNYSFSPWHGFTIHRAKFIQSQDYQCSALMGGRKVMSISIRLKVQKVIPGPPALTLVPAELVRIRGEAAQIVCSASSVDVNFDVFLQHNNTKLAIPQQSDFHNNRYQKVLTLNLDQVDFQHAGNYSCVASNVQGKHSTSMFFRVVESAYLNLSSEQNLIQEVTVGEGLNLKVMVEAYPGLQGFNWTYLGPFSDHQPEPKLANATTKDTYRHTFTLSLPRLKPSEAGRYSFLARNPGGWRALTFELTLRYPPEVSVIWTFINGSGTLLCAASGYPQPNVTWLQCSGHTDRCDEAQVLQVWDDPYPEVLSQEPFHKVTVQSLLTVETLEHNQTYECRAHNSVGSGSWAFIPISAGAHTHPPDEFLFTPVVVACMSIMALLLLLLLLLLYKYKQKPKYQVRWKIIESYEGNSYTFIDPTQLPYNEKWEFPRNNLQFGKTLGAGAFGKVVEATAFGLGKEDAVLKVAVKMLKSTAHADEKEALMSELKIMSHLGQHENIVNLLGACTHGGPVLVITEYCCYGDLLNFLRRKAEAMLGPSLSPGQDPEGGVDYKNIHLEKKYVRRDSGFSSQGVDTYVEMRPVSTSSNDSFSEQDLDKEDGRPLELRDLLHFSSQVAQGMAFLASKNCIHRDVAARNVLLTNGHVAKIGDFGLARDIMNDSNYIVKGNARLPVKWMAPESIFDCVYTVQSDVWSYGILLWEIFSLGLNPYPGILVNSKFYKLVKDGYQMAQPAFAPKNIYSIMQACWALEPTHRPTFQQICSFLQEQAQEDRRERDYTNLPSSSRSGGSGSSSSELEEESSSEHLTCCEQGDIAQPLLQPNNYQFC
Outline: (§1)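 Kinase activity was measured by ELISA on wells precoated with 20 µg/mL poly(Glu,Tyr) 4:1. Enzyme was incubated with compound in 50 mM HEPES pH 7.4, 20 mM MgCl2, 0.1 mM MnCl2, 0.2 mM Na3VO4, 1 mM DTT with 5 µM ATP at 37 °C for 1 h. Phosphotyrosine was detected with PY99 antibody, HRP secondary and OPD, read at A492. IC50 is the mean of duplicates.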

[2] = target: T1, Tyrosine-protein kinase Tec (Homo sapiens, UniProt P42680); assay: Inhibition of recombinant human TEC using Poly(Glu, Tyr) 4:1 as substrate after 1 hr by ELISA; outline: as §1
T1 sequence (P42680 whole entry): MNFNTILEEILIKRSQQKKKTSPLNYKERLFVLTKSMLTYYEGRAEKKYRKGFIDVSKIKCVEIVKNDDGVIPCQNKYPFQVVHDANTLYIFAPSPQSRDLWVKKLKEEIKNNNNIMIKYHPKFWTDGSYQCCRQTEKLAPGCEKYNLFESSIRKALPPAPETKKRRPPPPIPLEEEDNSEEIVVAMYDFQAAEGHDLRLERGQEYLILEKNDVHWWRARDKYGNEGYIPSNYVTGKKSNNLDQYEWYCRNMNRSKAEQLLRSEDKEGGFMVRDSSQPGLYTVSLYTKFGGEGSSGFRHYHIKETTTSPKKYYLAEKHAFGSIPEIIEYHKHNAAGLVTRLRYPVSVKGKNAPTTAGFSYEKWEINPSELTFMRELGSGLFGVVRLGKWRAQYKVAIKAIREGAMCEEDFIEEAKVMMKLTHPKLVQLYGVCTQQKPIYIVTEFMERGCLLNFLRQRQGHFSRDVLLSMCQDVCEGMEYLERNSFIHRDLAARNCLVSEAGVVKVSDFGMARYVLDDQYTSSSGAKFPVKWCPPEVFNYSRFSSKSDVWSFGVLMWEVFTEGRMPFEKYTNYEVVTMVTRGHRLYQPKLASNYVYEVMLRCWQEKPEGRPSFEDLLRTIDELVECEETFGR

[3] = target: T2, Tyrosine-protein kinase ITK/TSK (Homo sapiens, UniProt Q08881); assay: Inhibition of recombinant human ITK using Poly(Glu, Tyr) 4:1 as substrate after 1 hr by ELISA; outline: as §1
T2 sequence (Q08881 whole entry): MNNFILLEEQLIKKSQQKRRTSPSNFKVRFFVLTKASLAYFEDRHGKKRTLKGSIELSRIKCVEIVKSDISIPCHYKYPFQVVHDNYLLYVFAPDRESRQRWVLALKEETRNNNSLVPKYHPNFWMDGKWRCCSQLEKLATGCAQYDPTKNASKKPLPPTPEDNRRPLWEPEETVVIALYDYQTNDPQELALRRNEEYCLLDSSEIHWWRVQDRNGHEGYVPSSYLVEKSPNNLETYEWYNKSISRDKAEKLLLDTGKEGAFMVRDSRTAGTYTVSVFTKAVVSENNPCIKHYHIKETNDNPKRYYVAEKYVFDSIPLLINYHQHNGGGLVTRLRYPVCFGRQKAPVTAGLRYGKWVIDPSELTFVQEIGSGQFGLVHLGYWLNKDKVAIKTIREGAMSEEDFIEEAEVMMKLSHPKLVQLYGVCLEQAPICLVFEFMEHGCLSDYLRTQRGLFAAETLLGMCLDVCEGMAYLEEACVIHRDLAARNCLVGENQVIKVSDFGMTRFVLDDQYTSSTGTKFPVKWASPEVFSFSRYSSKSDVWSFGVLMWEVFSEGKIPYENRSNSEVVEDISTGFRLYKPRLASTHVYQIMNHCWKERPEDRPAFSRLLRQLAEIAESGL

[4] = Drug metabolism in rat liver microsomes assessed as (S,E)-N-(4-amino-6-methylene-5-(4-phenoxyphenyl)-7,8-dihydro-6H-pyrimido[5,4-b]pyrrolizin-7-yl)-3-hydroxyacrylamide formation after 3 hrs; assay type: ADME, microsome
[5] = Drug metabolism in human liver microsomes assessed as (S,E)-N-(4-amino-6-methylene-5-(4-phenoxyphenyl)-7,8-dihydro-6H-pyrimido[5,4-b]pyrrolizin-7-yl)-3-hydroxyacrylamide formation after 3 hrs; assay type: ADME, microsome
[6] = Drug metabolism in mouse liver microsomes assessed as (S)-4-(4-(4,7-diamino-6-methylene-7,8-dihydro-6H-pyrimido[5,4-b]pyrrolizin-5-yl)phenoxy)phenol formation after 3 hrs; assay type: ADME, microsome
[7] = Drug metabolism in rat liver microsomes assessed as (S)-N-(4-amino-5-(4-hydroxyphenyl)-6-methylene-7,8-dihydro-6H-pyrimido[5,4-b]pyrrolizin-7-yl)acrylamide formation after 3 hrs; assay type: ADME, microsome
TMD8 [8] = assay: Induction of apoptosis in human TMD8 cells assessed as early apoptotic cells at 100 nM after 72 hrs by Annexin-FITC/propidium iodide staining-based flow cytometric method (reference value: 7.98%); assay type: functional
[9] = target: Epidermal growth factor receptor (Homo sapiens, UniProt P00533); assay: Inhibition of recombinant human EGFR using Poly(Glu, Tyr) 4:1 as substrate after 1 hr by ELISA; outline: as §1
Epidermal growth factor receptor, sequence (P00533 whole entry): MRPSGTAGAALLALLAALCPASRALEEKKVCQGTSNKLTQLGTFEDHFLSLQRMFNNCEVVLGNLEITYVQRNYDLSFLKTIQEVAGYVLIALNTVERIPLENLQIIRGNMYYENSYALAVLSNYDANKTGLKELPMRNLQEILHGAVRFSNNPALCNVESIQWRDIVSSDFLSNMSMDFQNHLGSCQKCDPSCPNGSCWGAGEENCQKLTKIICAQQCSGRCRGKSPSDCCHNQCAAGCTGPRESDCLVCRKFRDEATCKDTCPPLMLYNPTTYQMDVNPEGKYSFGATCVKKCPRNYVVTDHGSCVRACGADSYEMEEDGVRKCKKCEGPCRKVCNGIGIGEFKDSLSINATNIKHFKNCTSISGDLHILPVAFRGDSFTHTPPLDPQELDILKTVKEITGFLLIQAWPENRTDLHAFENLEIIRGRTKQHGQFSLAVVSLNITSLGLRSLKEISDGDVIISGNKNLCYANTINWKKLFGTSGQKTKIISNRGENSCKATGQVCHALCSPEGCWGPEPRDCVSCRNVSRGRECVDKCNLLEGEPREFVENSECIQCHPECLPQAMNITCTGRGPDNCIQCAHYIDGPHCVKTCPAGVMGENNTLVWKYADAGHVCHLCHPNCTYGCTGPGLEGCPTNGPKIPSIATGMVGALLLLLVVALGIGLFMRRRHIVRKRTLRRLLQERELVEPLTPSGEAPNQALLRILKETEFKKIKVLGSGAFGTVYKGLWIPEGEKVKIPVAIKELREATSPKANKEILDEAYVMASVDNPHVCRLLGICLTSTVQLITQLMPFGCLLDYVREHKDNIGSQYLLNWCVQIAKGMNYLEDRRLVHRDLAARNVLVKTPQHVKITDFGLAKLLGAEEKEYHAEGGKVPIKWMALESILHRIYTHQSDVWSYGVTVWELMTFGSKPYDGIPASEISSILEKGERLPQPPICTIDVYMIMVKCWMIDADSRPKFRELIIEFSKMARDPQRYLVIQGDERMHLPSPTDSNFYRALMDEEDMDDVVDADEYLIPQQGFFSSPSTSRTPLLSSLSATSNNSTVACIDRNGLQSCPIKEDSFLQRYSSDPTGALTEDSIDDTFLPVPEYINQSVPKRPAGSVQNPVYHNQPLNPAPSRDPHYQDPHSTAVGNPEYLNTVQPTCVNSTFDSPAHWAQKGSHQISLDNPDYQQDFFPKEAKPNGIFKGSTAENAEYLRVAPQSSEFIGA

[10] = target: Tyrosine-protein kinase BTK (Homo sapiens, UniProt Q06187); settings: TMD8, 1 to 100 nM
Tyrosine-protein kinase BTK, sequence (Q06187 whole entry): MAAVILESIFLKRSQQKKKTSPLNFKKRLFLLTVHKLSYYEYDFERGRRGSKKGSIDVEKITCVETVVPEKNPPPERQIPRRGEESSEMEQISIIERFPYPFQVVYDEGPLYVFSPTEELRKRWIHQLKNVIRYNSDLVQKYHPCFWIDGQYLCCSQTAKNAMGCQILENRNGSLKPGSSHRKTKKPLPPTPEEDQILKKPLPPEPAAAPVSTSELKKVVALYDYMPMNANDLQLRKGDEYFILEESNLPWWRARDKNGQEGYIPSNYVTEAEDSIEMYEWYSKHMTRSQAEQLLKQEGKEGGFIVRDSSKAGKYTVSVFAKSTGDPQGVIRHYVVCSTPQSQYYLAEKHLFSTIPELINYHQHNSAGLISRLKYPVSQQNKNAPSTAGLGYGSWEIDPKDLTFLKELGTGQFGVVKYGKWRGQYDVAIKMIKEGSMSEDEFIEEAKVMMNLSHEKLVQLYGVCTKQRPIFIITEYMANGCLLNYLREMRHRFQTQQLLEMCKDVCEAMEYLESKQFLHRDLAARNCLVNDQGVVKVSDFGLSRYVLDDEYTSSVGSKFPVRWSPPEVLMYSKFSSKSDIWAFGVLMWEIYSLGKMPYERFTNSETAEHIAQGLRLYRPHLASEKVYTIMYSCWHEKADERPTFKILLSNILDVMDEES

TMD8 [11] = assay: Induction of apoptosis in human TMD8 cells after 72 hrs by Annexin-FITC/propidium iodide staining-based flow cytometric method; assay type: functional, cell-based
Mus musculus = assay: In vivo inhibition of BTK autophosphorylation at Y223 in human TMD8 cells xenografted in CB17 SCID nude mouse at 15 mg/kg, […] by Western blot method; assay type: functional, organism-based
[12] = target: T3, Tyrosine-protein kinase TXK (Homo sapiens, UniProt P42681); assay: Inhibition of recombinant human TXK using Poly(Glu, Tyr) 4:1 as substrate after 1 hr by ELISA; outline: as §1
T3 sequence (P42681 whole entry): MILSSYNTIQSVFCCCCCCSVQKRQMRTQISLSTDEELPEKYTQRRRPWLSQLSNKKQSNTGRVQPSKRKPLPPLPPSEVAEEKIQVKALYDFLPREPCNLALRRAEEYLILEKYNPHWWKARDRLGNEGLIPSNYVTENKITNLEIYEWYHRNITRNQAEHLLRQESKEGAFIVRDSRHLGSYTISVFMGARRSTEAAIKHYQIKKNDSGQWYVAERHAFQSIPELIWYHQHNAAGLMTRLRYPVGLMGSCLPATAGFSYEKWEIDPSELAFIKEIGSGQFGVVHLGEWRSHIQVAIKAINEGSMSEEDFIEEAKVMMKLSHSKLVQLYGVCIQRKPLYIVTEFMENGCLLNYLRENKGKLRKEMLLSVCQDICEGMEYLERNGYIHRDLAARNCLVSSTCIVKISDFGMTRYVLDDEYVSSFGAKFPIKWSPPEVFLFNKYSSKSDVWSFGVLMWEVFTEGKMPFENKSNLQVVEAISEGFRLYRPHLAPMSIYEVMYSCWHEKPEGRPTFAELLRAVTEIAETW

pIC50 [1]: < 6.00 | pIC50 [2]: 8.85 | pIC50 [3]: 7.82 | Drug metabolism [4]: Metabolite_Detected | Drug metabolism [5]: Metabolite_Detected | Drug metabolism [6]: Metabolite_Detected | Drug metabolism [7]: Metabolite_Detected | pIC50 [9]: 8.89 | inhibition [10]: Active | pIC50 [12]: 8.60
SMILES: C=CC(=O)N[C@@H]1Cn2c(c(-c3ccc(Oc4ccccc4)cc3)c3c(N)ncnc32)C1=C
Activity (TMD8 [8]): 34.5% | Activity (TMD8 [11]): Dose-dependent effect | inhibition (Mus musculus): Active
